From ChEMBL document CHEMBL1132287, “Selective, tight-binding inhibitors of integrin alpha4beta1 that inhibit allergic airway responses” (J Med Chem, 1999)
*1 amine or outer side, *2 acyl side, *3 side chain or, on linkers, in order; H or OH if unused. Where a SMILES comes first, the peptide text is derived from it. [ ]: non-standard residue; d: D form. The star is where a group is joined. X1 = O=C(Cc1ccc(N[*:1])cc1)[*:2]; NH(2-Me-phenyl) = Cc1ccccc1N*; PhAc = O=C(Cc1ccccc1)*; CO = O=C([*:1])[*:2]; Ahx = NCCCCCC(=O)O

Columns and labels:
Integrin alpha-4/beta-1 [1] = target: T1, Integrin alpha-4/beta-1 (Homo sapiens, UniProt P05556+P13612); assay: Inhibition of integrin alpha4-beta1 adhesion to Jurkat cells; assay type: cell-based
Summary of the method: (§1)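 BCECF-AM-labeled Jurkat cells (20 min, 37 °C) incubated 30 min with serial inhibitor dilutions or vehicle plus 1 mM MnCl2 in wells coated overnight at 4 °C with 1 ug/mL CS-1–BSA conjugate; after washing, bound cells read by fluorescence at 530 nm.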

Integrin alpha-4/beta-1 [2] = target: T1, Integrin alpha-4/beta-1; assay: Inhibition of integrin alpha4-beta1 binding to VCAM-Ig; assay type: protein-complex assay
Integrin alpha-4/beta-1 [3] = target: T1, Integrin alpha-4/beta-1; assay: Inhibition of VCAM-Ig binding to integrin alpha4-beta1 of Jurkat cells; assay type: cell-based
Integrin alpha-4/beta-1 [4] = target: T1, Integrin alpha-4/beta-1; assay: Inhibition of integrin alpha4-beta1 adhesion to Jurkat cells (No inhibition); assay type: cell-based; summary of the method: as §1
[5] = Inhibition of integrin alpha6-beta1 adhesion using K562 cells expressing alpha-6; assay type: cell-based, Homo sapiens
Summary of the method: (§2)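 BCECF-AM-labeled cells incubated 30 min at room temperature with inhibitor (1 nM–100 uM serial dilutions) or vehicle plus 1 mM MnCl2 in wells coated overnight at 4 °C with ligand; bound cells read at 530 nm. alpha4beta7: JY cells on CS-1–BSA 1 ug/mL; alpha5beta1: K562 on human 120 kD fibronectin fragment 5 ug/mL; alpha6beta1: alpha6-K562 on mouse laminin 20 ug/mL. IC50 from inhibition curves.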

Integrin alpha-4/beta-7 = target: T2, Integrin alpha-4/beta-7 (Homo sapiens, UniProt P13612+P26010); assay: Inhibition of integrin alpha4-beta7 adhesion to JY cells; assay type: cell-based; summary of the method: as §2
T2 sequence (P13612 whole entry): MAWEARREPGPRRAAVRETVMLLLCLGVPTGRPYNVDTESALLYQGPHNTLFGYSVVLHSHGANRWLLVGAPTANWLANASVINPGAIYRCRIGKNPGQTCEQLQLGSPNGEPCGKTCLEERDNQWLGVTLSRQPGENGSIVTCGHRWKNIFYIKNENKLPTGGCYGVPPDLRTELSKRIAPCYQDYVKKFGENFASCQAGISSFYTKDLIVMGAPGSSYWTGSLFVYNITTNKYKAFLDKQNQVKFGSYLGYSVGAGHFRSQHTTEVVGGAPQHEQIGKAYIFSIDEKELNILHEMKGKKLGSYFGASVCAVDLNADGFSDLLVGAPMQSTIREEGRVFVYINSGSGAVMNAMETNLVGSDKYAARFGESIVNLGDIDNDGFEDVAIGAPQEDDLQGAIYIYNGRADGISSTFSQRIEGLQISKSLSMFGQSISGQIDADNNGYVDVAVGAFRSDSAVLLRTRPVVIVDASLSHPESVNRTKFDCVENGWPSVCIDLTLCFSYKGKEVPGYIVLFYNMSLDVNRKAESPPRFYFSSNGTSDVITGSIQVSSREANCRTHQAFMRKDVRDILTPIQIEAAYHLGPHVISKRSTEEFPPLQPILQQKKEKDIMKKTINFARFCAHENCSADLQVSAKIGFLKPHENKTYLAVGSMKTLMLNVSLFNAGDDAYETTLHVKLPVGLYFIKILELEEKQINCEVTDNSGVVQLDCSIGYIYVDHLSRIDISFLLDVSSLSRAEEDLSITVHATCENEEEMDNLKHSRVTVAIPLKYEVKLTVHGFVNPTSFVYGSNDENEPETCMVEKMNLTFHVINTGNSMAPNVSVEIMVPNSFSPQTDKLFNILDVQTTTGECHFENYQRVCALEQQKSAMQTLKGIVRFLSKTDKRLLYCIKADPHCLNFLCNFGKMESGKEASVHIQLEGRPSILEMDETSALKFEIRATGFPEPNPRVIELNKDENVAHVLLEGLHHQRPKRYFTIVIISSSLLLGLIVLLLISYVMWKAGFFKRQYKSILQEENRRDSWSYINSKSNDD
T2 sequence (P26010 whole entry): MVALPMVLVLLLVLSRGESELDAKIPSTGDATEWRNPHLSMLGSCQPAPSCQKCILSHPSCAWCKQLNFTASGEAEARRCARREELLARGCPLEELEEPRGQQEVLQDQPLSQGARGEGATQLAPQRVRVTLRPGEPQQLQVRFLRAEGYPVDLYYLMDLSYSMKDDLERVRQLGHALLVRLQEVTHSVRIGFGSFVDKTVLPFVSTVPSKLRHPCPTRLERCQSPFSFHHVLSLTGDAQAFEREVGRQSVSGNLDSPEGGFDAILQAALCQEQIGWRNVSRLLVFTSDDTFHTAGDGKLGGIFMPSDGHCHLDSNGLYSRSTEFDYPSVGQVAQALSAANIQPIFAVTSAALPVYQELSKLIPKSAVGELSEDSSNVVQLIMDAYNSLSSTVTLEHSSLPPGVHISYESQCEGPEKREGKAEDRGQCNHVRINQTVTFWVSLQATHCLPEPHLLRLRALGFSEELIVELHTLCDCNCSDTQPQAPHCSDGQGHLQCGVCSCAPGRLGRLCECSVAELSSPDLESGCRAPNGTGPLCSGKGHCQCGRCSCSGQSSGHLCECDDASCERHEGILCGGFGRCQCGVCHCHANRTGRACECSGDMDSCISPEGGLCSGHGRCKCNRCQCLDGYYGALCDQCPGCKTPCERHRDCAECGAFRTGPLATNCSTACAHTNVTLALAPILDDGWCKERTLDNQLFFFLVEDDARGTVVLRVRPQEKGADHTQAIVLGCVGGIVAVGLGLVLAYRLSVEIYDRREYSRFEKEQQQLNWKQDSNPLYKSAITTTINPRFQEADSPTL

[6] = target: Integrin alpha1/beta1 (Homo sapiens); assay: Inhibition of integrin alpha1-beta1 adhesion using K562 cells expressing alpha-1
Integrin alpha-5/beta-1 = Integrin alpha-5/beta-1 (Homo sapiens, UniProt P05556+P08648); assay: Inhibition of integrin alpha5-beta1 adhesion to K562 cells; assay type: cell-based; summary of the method: as §2
[7] = target: Intercellular adhesion molecule (ICAM-1), Integrin alpha-L/beta-2 (Homo sapiens, UniProt P05107+P05362+P20701); assay: Inhibition of ICAM-1 transfected CHO cell adhesion to integrin alphaL-beta2 of human JY cells; assay type: cell-based
[8] = target: Integrin alpha-IIb/beta-3 (Homo sapiens, UniProt P05106+P08514); assay: Inhibition of integrin alphaIIb-beta3 adhesion to human citreated platelets
[9] = Inhibition of integrin alpha1-beta1 adhesion using K562 cells expressing alpha-1; assay type: cell-based, Homo sapiens

Sequence of Integrin alpha-IIb/beta-3 (P05106 27-788 limits assumed): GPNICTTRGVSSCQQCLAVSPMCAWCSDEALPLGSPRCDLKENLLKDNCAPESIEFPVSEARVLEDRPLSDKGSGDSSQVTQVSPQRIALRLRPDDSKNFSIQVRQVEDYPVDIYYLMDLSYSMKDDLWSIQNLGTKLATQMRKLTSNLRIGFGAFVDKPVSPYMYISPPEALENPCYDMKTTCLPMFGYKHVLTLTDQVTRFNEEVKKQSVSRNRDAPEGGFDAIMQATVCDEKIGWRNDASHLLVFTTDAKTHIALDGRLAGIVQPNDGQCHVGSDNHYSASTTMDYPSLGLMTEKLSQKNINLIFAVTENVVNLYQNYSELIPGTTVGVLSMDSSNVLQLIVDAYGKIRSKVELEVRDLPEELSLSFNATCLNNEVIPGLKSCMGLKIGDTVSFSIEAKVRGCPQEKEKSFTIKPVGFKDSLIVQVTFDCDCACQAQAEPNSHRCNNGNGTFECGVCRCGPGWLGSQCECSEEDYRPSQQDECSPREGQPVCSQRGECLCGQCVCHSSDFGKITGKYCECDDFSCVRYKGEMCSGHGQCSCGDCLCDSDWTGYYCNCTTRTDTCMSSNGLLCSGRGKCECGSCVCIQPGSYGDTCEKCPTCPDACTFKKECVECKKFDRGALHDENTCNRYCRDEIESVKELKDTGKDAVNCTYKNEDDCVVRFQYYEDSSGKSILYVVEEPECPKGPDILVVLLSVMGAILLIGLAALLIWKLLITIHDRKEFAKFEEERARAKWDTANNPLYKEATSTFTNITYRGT
Sequence of Integrin alpha-IIb/beta-3 (P08514 32-887 limits assumed): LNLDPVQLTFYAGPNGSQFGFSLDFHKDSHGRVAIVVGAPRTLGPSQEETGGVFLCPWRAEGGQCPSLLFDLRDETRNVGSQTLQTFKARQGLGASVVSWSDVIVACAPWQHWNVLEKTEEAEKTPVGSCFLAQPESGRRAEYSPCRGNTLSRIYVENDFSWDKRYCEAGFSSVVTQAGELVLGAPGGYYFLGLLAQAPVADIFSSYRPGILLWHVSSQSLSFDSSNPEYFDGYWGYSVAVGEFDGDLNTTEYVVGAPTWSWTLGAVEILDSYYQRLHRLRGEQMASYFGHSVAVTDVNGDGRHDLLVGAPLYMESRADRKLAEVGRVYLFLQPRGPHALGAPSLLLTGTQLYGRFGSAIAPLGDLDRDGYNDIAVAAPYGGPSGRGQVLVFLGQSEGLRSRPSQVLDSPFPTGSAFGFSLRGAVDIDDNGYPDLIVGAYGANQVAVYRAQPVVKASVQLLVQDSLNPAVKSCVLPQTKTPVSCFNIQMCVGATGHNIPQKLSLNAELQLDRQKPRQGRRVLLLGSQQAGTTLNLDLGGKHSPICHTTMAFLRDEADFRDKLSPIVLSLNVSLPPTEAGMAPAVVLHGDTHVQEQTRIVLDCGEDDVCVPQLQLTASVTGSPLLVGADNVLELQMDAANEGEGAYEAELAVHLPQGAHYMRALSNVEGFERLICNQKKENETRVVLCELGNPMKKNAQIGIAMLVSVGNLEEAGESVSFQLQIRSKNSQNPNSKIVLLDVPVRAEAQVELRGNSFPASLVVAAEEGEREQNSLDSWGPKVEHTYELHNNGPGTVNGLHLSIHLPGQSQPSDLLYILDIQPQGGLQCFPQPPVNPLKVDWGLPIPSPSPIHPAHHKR
Sequence of Integrin alpha-IIb/beta-3 (P08514 891-1039 limits assumed): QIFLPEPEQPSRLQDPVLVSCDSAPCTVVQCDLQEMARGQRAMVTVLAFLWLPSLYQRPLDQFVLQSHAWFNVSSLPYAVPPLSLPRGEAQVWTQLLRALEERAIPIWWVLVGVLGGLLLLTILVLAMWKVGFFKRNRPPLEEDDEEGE
Sequence of Intercellular adhesion molecule (ICAM-1), Integrin alpha-L/beta-2 (P20701 whole entry): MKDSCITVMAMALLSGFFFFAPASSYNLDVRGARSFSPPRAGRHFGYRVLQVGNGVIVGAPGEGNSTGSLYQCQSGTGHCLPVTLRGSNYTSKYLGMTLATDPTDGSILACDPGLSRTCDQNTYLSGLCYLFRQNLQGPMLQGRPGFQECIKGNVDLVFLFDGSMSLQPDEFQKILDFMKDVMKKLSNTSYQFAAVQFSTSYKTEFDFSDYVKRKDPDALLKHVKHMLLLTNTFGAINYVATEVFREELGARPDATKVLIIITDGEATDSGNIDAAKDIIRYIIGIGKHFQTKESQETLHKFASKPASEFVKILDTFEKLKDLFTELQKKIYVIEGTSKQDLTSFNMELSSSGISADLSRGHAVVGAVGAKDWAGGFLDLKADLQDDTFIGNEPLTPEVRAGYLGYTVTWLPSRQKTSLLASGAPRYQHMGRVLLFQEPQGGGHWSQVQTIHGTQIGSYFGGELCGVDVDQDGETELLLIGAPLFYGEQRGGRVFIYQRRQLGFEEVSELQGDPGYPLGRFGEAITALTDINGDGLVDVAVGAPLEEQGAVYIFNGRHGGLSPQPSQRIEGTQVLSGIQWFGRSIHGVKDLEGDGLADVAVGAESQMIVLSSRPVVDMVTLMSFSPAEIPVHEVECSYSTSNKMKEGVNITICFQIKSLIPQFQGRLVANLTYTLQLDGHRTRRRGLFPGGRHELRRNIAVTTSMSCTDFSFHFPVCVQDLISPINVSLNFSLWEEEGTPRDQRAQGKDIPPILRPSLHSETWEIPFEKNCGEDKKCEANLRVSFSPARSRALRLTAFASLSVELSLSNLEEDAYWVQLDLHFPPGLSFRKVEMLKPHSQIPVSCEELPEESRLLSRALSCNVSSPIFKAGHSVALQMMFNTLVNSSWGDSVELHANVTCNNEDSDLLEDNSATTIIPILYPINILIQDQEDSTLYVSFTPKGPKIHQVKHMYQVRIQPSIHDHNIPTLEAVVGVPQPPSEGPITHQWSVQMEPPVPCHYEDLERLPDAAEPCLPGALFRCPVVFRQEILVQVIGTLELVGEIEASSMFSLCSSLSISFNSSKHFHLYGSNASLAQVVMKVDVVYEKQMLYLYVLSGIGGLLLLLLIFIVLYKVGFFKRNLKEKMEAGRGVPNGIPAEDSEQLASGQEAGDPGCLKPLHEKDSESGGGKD
Sequence of Intercellular adhesion molecule (ICAM-1), Integrin alpha-L/beta-2 (P05362 whole entry): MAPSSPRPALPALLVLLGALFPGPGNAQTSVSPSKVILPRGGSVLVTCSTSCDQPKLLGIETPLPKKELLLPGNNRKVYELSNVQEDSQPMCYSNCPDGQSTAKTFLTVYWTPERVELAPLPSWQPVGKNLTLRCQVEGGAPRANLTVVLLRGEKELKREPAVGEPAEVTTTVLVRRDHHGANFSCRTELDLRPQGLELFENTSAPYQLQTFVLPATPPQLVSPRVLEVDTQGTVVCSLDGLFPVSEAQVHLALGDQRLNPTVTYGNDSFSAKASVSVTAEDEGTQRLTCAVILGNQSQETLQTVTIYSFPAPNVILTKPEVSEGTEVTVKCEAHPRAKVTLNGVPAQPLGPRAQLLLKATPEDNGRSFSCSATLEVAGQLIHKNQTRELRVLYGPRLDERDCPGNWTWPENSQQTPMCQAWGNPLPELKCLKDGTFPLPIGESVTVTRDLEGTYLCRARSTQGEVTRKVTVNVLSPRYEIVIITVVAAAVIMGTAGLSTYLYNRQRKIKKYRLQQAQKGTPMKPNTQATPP
Sequence of Intercellular adhesion molecule (ICAM-1), Integrin alpha-L/beta-2 (P05107 whole entry): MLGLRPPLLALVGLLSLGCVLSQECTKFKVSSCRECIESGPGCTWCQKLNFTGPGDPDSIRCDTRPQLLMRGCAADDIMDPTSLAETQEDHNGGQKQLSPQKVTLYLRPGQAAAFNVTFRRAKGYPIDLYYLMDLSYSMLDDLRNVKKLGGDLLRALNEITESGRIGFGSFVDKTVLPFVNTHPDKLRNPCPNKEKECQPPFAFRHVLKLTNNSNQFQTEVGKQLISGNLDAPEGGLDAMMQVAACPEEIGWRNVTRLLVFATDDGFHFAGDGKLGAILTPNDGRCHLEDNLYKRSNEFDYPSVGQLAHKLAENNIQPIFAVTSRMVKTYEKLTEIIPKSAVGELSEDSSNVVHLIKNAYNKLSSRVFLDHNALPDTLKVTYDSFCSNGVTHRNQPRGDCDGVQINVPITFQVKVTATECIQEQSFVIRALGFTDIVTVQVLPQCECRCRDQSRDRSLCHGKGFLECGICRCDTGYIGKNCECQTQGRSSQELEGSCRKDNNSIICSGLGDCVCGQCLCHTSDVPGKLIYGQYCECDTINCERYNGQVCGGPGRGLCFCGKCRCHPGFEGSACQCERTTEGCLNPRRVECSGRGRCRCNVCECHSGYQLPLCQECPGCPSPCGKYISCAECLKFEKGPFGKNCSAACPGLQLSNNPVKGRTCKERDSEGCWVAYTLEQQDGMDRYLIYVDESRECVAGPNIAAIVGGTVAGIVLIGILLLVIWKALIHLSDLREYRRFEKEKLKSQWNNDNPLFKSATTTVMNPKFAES
T1 sequence (P05556 whole entry, one chain of several): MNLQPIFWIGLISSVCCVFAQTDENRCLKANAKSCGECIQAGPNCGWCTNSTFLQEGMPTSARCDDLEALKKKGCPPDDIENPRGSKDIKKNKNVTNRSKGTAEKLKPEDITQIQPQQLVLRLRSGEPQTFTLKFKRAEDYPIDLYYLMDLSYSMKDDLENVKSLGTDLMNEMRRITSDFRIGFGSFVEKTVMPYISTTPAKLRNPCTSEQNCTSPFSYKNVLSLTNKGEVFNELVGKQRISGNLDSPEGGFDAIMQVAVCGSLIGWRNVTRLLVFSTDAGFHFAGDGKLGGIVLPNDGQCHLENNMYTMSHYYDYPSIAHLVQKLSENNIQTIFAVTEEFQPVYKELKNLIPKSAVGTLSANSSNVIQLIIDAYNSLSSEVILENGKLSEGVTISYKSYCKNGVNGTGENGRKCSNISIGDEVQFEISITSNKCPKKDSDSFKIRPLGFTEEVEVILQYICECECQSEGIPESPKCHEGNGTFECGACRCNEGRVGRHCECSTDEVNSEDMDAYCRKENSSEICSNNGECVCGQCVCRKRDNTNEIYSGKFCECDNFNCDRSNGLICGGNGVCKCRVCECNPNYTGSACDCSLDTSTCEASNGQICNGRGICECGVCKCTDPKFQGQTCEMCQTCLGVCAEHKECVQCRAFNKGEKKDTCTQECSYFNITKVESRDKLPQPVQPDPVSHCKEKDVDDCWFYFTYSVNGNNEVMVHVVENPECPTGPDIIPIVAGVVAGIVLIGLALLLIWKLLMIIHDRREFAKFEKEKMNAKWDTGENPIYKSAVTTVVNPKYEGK

Which IC50 (Integrin alpha-4/beta-1 [1]) does the source give for CC(C)C[C@H](NC(=O)[C@@H](N)Cc1ccc(O)cc1)C(=O)N[C@@H](CC(=O)O)C(=O)N[C@H](C(=O)O)C(C)C (H-YLDV-OH) here?
The IC50 was 51000 nM.

What about the IC50 (Integrin alpha-4/beta-1 [2]) of the same molecule?
The IC50 was 12600 nM.

Which results are given for CC(C)C[C@H](NC(=O)Cc1ccc(NC(=O)c2ccccc2)cc1)C(=O)N[C@@H](CC(=O)O)C(=O)N[C@H](C(=O)O)C(C)C?
IC50 (Integrin alpha-4/beta-1 [1]): 3250 nM; IC50 (Integrin alpha-4/beta-1 [2]): 295 nM

With Cc1ccccc1NC(=O)Nc1ccc(CC(=O)O)cc1 as the molecule, how does the IC50 (Integrin alpha-4/beta-1 [3]) read?
Its IC50 is “No inhibition”.

And the IC50 (Integrin alpha-4/beta-1 [4])?
Its IC50 is “Not Active”.

Which results are given for Cc1ccccc1NC(=O)Nc1ccc(CC(=O)N[C@@H](CC(C)C)C(=O)N[C@@H](CC(=O)O)C(=O)N[C@H](C(=O)O)C(C)C)cc1?
IC50 [5]: > 100000 nM; IC50 (Integrin alpha-4/beta-7): 8000 nM; IC50 (Integrin alpha-4/beta-1 [1]): 6 nM; IC50 [6]: > 100000 nM; IC50 (Integrin alpha-5/beta-1): > 100000 nM; IC50 [7]: > 50000 nM; IC50 (Integrin alpha-4/beta-1 [2]): 0.6 nM; IC50 [8]: > 100000 nM

Which IC50 (Integrin alpha-4/beta-1 [1]) does the source give for Cc1ccccc1NC(=O)Nc1ccc(CC(=O)N[C@@H](CC(C)C)C(=O)N[C@@H](CC(=O)O)C(=O)N[C@H](C(=O)N2CCC[C@H]2C(=O)N[C@@H](CO)C(=O)N[C@H](C(=O)O)[C@@H](C)O)C(C)C)cc1 ({NH(2-Me-phenyl)-CO}-[X1]LDVPST-OH) here?
The IC50 was 5 nM.

And the IC50 (Integrin alpha-4/beta-1 [2])?
The IC50 was 1 nM.

What does the source list for CC(C)C[C@H](NC(=O)Cc1ccccc1)C(=O)N[C@@H](CC(=O)O)C(=O)N[C@H](C(=O)O)C(C)C (PhAc-Leu-Asp-Val-OH)?
IC50 (Integrin alpha-4/beta-1 [1]): 40000 nM; IC50 (Integrin alpha-4/beta-1 [2]): 1000 nM

Which IC50 (Integrin alpha-4/beta-1 [3]) does the source give for Cc1ccccc1NC(=O)Nc1ccc(CC(=O)N[C@@H](CC(C)C)C(=O)O)cc1 here?
Its IC50 is “No inhibition”.

And the IC50 (Integrin alpha-4/beta-1 [4])?
The IC50 was “Not Active”.

Which IC50 [9] does the source give for Cc1ccccc1NC(=O)Nc1ccc(CC(=O)N[C@@H](CC(C)C)C(=O)N[C@@H](CC(=O)O)C(=O)N[C@H](C(=O)N2CCC[C@H]2C(=O)O)C(C)C)cc1 ({NH(2-Me-phenyl)-CO}-[X1]LDVP-OH) here?
The IC50 was over 100000 nM.

What about the IC50 [5] of the same molecule?
The IC50 was over 100000 nM.

What about the IC50 (Integrin alpha-4/beta-7) of the same molecule?
Its IC50 is 2000 nM.

And the IC50 [7]?
Its IC50 is over 100000 nM.

And the IC50 [8]?
Its IC50 is over 100000 nM.

What does the source list for Cc1ccccc1NC(=O)Nc1ccc(CC(=O)N[C@@H](CC(C)C)C(=O)N[C@@H](CC(=O)O)C(=O)N[C@H](C(=O)N2CCC[C@H]2C(N)=O)C(C)C)cc1 ({NH(2-Me-phenyl)-CO}-[X1]LDVP-NH2)?
IC50 (Integrin alpha-4/beta-1 [1]): 8 nM; IC50 (Integrin alpha-4/beta-1 [2]): 1 nM

For Cc1ccccc1NC(=O)Nc1ccc(CC(=O)N[C@@H](CC(C)C)C(=O)N[C@@H](CC(=O)O)C(=O)O)cc1, which IC50 [9] is on record?
Its IC50 is over 100000 nM.

What about the IC50 [5] of the same molecule?
Its IC50 is over 100000 nM.

And the IC50 (Integrin alpha-4/beta-7)?
The IC50 was 59000 nM.

And the IC50 (Integrin alpha-4/beta-1 [1])?
Its IC50 is 68 nM.

And the IC50 (Integrin alpha-5/beta-1)?
The IC50 was over 100000 nM.

What about the IC50 [7] of the same molecule?
The IC50 was over 100000 nM.

And the IC50 (Integrin alpha-4/beta-1 [2])?
Its IC50 is 18 nM.

And the IC50 [8]?
The IC50 was over 100000 nM.

What does the source list for Cc1ccccc1NC(=O)Nc1ccc(CC(=O)N[C@@H](CCCCNC(=O)CCCCCN)C(=O)N[C@@H](CC(=O)O)C(=O)N[C@H](C(=O)N2CCC[C@H]2C(=O)O)C(C)C)cc1 ({NH(2-Me-phenyl)-CO}-[X1]K(Ahx)DVP-OH)?
IC50 (Integrin alpha-4/beta-1 [1]): 20 nM; IC50 (Integrin alpha-4/beta-1 [2]): 4 nM

What does the source list for CC[C@H](C)[C@H](N)C(=O)N[C@@H](CC(C)C)C(=O)N[C@@H](CC(=O)O)C(=O)N[C@H](C(=O)O)C(C)C (H-ILDV-OH)?
IC50 (Integrin alpha-4/beta-1 [1]): 175000 nM; IC50 (Integrin alpha-4/beta-1 [2]): 66000 nM

Which results are given for CC(C)C[C@H](NC(=O)Cc1ccc(NC(=O)OCc2ccccc2)cc1)C(=O)N[C@@H](CC(=O)O)C(=O)N[C@H](C(=O)O)C(C)C?
IC50 (Integrin alpha-4/beta-1 [1]): 200 nM; IC50 (Integrin alpha-4/beta-1 [2]): 30 nM

What does the source list for CC(C)C[C@H](NC(=O)Cc1ccc(O)cc1)C(=O)N[C@@H](CC(=O)O)C(=O)N[C@H](C(=O)O)C(C)C?
IC50 (Integrin alpha-4/beta-1 [1]): 5000 nM; IC50 (Integrin alpha-4/beta-1 [2]): 430 nM

For CC(C)C[C@H](NC(=O)Cc1ccc(NC(=O)Nc2ccccc2)cc1)C(=O)N[C@@H](CC(=O)O)C(=O)N[C@H](C(=O)O)C(C)C, which IC50 (Integrin alpha-4/beta-1 [1]) is on record?
Its IC50 is 30 nM.

What about the IC50 (Integrin alpha-4/beta-1 [2]) of the same molecule?
Its IC50 is 3 nM.
